Among the data in ChEMBL document CHEMBL4145561, “Tiacumicin Congeners with Improved Antibacterial Activity from a Halogenase-Inactivated Mutant” (2018) are MIC values, retold here.

The MIC is the lowest concentration found to suppress growth.

Type in all cases: functional
For one assay, the system named is Bacillus thuringiensis. Kind of assay: Antimicrobial activity against Bacillus thuringiensis SCSIO BT01 by broth microdilution method. The procedure, abridged:
(§1)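 Mueller Hinton broth microdilution; MIC read as the minimal inhibitory concentration. Run against a panel of indicator strains that included MRSA, S. aureus ATCC 29213, B. thuringiensis SCSIO BT01, M. luteus SCSIO ML 01 and E. faecalis ATCC 29212.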
(In general: Dilution methods test growth across graded concentrations, often in twofold steps.)

A further assay relates to Enterococcus faecalis. The assay can be described thus: Antimicrobial activity against Enterococcus faecalis ATCC 29212 by broth microdilution method. The procedure, abridged: as §1
In assay [1] the test system is Staphylococcus aureus. The assay can be described thus: Antimicrobial activity against methicillin-resistant Staphylococcus aureus isolate shhs-A1 by broth microdilution method. The procedure, abridged: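 Minimal inhibitory concentration determined by broth microdilution in Mueller Hinton broth against methicillin-resistant S. aureus shhs-A1, one strain of an indicator panel that also included S. aureus ATCC 29213, B. thuringiensis SCSIO BT01, M. luteus SCSIO ML 01 and E. faecalis ATCC 29212.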

A further assay relates to Micrococcus luteus. Kind of assay: Antimicrobial activity against Micrococcus luteus SCSIO ML01 by broth microdilution method. The procedure, abridged: as §1
The test system of assay [2] is Staphylococcus aureus. The assay can be described thus: Antimicrobial activity against Staphylococcus aureus ATCC 29213 by broth microdilution method. The procedure, abridged: as §1

The structures appear in SMILES notation. Values after ≈ are worked out from the molar mass of the structure shown. A value given as a limit tells only on which side of the number the result lay.

For `CCc1cc(O)cc(O)c1C(=O)O[C@H]1[C@H](O)[C@H](O)[C@H](OC/C2=C\C=C\C[C@H](O)/C(C)=C/[C@H](CC)[C@@H](O[C@@H]3OC(C)(C)[C@@H](OC(=O)C(C)C)[C@H](O)[C@@H]3O)/C(C)=C/C(C)=C/C[C@@H](CC)OC2=O)O[C@@H]1C`, the MIC in the assay on Bacillus thuringiensis was 16 µg/mL (≈ 16.7 µM); with Enterococcus faecalis it was more than 128 µg/mL; against Staphylococcus aureus [1], more than 128 µg/mL; with Micrococcus luteus, more than 128 µg/mL; against Staphylococcus aureus [2], more than 128 µg/mL.

With `CC[C@H]1/C=C(\C)[C@@H](O)C/C=C/C=C(\CO[C@@H]2O[C@H](C)[C@@H](O)[C@H](O)[C@@H]2OC)C(=O)O[C@H]([C@@H](C)O)C/C=C(C)/C=C(\C)[C@@H]1O[C@@H]1OC(C)(C)[C@@H](OC(=O)C(C)C)[C@H](O)[C@@H]1O`, the MIC in the assay on Bacillus thuringiensis, with Enterococcus faecalis, against Staphylococcus aureus [1], in the assay on Micrococcus luteus and in the assay on Staphylococcus aureus [2] was more than 128 µg/mL in each case.

Regarding `CCc1cc(O)cc(O)c1C(=O)O[C@H]1[C@H](O)[C@H](OC)[C@H](OC/C2=C\C=C\C[C@H](O)/C(C)=C/[C@H](CC)[C@@H](O[C@@H]3OC(C)(C)[C@@H](OC(=O)C(C)C)[C@H](O)[C@@H]3O)/C(C)=C/C(C)=C/C[C@@H](C(C)=O)OC2=O)O[C@@H]1C`, the MIC was 8 µg/mL (≈ 8.1 µM) in the assay with Bacillus thuringiensis; more than 128 µg/mL in the assay with Enterococcus faecalis; more than 128 µg/mL in the assay on Staphylococcus aureus [1]; more than 128 µg/mL against Micrococcus luteus; more than 128 µg/mL in the assay with Staphylococcus aureus [2].

Regarding `CCc1cc(O)cc(O)c1C(=O)O[C@H]1[C@H](O)[C@H](OC)[C@H](OC/C2=C\C=C\C[C@H](O)/C(C)=C/[C@H](CC)[C@@H](O[C@@H]3OC(C)(C)[C@@H](OC(C)=O)[C@H](O)[C@@H]3O)/C(C)=C/C(C)=C/C[C@@H]([C@@H](C)O)OC2=O)O[C@@H]1C`, the MIC was 8 µg/mL (≈ 8.32 µM) in the assay on Bacillus thuringiensis; more than 128 µg/mL in the assay on Enterococcus faecalis; more than 128 µg/mL against Staphylococcus aureus [1]; 64 µg/mL (≈ 66.6 µM) against Micrococcus luteus; 128 µg/mL (≈ 133 µM) against Staphylococcus aureus [2].

Regarding `CCCc1cc(O)cc(O)c1C(=O)O[C@H]1[C@H](O)[C@H](OC)[C@H](OC/C2=C\C=C\C[C@H](O)/C(C)=C/[C@H](CC)[C@@H](O[C@@H]3OC(C)(C)[C@@H](OC(=O)C(C)C)[C@H](O)[C@@H]3O)/C(C)=C/C(C)=C/C[C@@H]([C@@H](C)O)OC2=O)O[C@@H]1C`, the MIC against Bacillus thuringiensis was found to be 0.5 µg/mL (≈ 0.498 µM); in the assay on Enterococcus faecalis, 4 µg/mL (≈ 3.99 µM); in the assay on Staphylococcus aureus [1], 2 µg/mL (≈ 1.99 µM); in the assay with Micrococcus luteus, 1 µg/mL (≈ 0.997 µM); against Staphylococcus aureus [2] it was 2 µg/mL (≈ 1.99 µM).

As to `CCc1cc(O)cc(O)c1C(=O)O[C@H]1[C@H](O)[C@H](OC)[C@H](OC/C2=C\C=C\C[C@H](O)/C(C)=C/[C@H](CC)[C@@H](O[C@@H]3OC(C)(C)[C@@H](OC(=O)C(C)C)[C@H](O)[C@@H]3O)/C(C)=C/C(C)=C/C[C@@H]([C@@H](C)O)OC2=O)O[C@@H]1C`, the MIC in the assay on Bacillus thuringiensis is 1 µg/mL (≈ 1.01 µM); with Enterococcus faecalis, 16 µg/mL (≈ 16.2 µM); in the assay with Staphylococcus aureus [1], 2 µg/mL (≈ 2.02 µM); in the assay on Micrococcus luteus, 2 µg/mL (≈ 2.02 µM); against Staphylococcus aureus [2], 2 µg/mL (≈ 2.02 µM).

As for `CC[C@@H]1C/C=C(C)/C=C(\C)[C@H](O[C@@H]2OC(C)(C)[C@@H](O)[C@H](O)[C@@H]2O)[C@@H](CC)/C=C(\C)[C@@H](O)C/C=C/C=C(\CO[C@@H]2O[C@H](CO)[C@@H](O)[C@H](O)[C@@H]2O)C(=O)O1`, the MIC against Bacillus thuringiensis, in the assay on Enterococcus faecalis, against Staphylococcus aureus [1], against Micrococcus luteus and in the assay on Staphylococcus aureus [2] was more than 128 µg/mL throughout.

On to `CCc1cc(O)cc(O)c1C(=O)O[C@H]1[C@H](O)[C@H](OC)[C@H](OC/C2=C\C=C\C[C@H](O)/C(C)=C/[C@H](CC)[C@@H](O[C@@H]3OC(C)(C)[C@@H](OC(=O)C(C)C)[C@H](O)[C@@H]3O)/C(C)=C/C(C)=C/C[C@@H](CC)OC2=O)O[C@@H]1C`, for which the MIC in the assay with Bacillus thuringiensis is 4 µg/mL (≈ 4.11 µM); in the assay with Enterococcus faecalis it was more than 128 µg/mL; in the assay with Staphylococcus aureus [1], more than 128 µg/mL; against Micrococcus luteus it was more than 128 µg/mL; in the assay with Staphylococcus aureus [2], more than 128 µg/mL.

Consider `CC[C@H]1/C=C(\C)[C@@H](O)C/C=C/C=C(\CO[C@@H]2O[C@H](C)[C@@H](OC(=O)c3c(C)cc(O)cc3O)[C@H](O)[C@@H]2OC)C(=O)O[C@H]([C@@H](C)O)C/C=C(C)/C=C(\C)[C@@H]1O[C@@H]1OC(C)(C)[C@@H](OC(=O)C(C)C)[C@H](O)[C@@H]1O`, for which the minimum inhibitory concentration (MIC) was determined as 8 µg/mL (≈ 8.2 µM) against Bacillus thuringiensis; 64 µg/mL (≈ 65.6 µM) with Enterococcus faecalis; 16 µg/mL (≈ 16.4 µM) against Staphylococcus aureus [1]; 16 µg/mL (≈ 16.4 µM) in the assay with Micrococcus luteus; 16 µg/mL (≈ 16.4 µM) with Staphylococcus aureus [2].

For `CCC(=O)O[C@H]1[C@H](O)[C@H](O)[C@H](O[C@H]2/C(C)=C/C(C)=C/C[C@@H]([C@@H](C)O)OC(=O)/C(CO[C@@H]3O[C@H](C)[C@@H](OC(=O)c4c(O)cc(O)cc4CC)[C@H](O)[C@@H]3OC)=C/C=C/C[C@H](O)/C(C)=C/[C@@H]2CC)OC1(C)C`, the MIC was determined as 2 µg/mL (≈ 2.05 µM) against Bacillus thuringiensis; 32 µg/mL (≈ 32.8 µM) against Enterococcus faecalis; 8 µg/mL (≈ 8.2 µM) with Staphylococcus aureus [1]; 16 µg/mL (≈ 16.4 µM) with Micrococcus luteus; 8 µg/mL (≈ 8.2 µM) in the assay with Staphylococcus aureus [2].

For `CCc1cc(O)cc(O)c1C(=O)O[C@H]1[C@H](O)[C@H](OC)[C@H](OC/C2=C\C=C\C[C@H](O)/C(C)=C/[C@H](CC)[C@@H](O[C@@H]3OC(C)(C)[C@@H](O)[C@H](O)[C@@H]3O)/C(C)=C/C(C)=C/C[C@@H](CC)OC2=O)O[C@@H]1C`, the MIC was 16 µg/mL (≈ 17.7 µM) against Bacillus thuringiensis; more than 128 µg/mL in the assay with Enterococcus faecalis; more than 128 µg/mL against Staphylococcus aureus [1]; 8 µg/mL (≈ 8.86 µM) against Micrococcus luteus; more than 128 µg/mL against Staphylococcus aureus [2].

`CCc1c(Cl)c(O)c(Cl)c(O)c1C(=O)O[C@H]1[C@H](O)[C@H](OC)[C@H](OC/C2=C\C=C\C[C@H](O)/C(C)=C/[C@H](CC)[C@@H](O[C@@H]3OC(C)(C)[C@@H](OC(=O)C(C)C)[C@H](O)[C@@H]3O)/C(C)=C/C(C)=C/C[C@@H]([C@@H](C)O)OC2=O)O[C@@H]1C` [FIDAXOMICIN]: the MIC was 2 µg/mL (≈ 1.89 µM) with Bacillus thuringiensis; 16 µg/mL (≈ 15.1 µM) with Enterococcus faecalis; 1 µg/mL (≈ 0.945 µM) against Staphylococcus aureus [1]; 4 µg/mL (≈ 3.78 µM) against Micrococcus luteus; 4 µg/mL (≈ 3.78 µM) with Staphylococcus aureus [2].
